Published values of several laboratories.
Nuclear receptor subfamily 4 group A member 2: Nuclear receptor subfamily 4 group A member 2 (Homo sapiens, UniProt P43354)
ADRA1B: Alpha-1B adrenergic receptor (ADRA1B, Homo sapiens, UniProt P35368)
P2RY14: P2Y purinoceptor 14 (P2RY14, Homo sapiens, UniProt Q15391)

SMILES | target | assay | endpoint | result
CN1C(C(=O)Nc2ccccn2)=C(O)c2sc(Cl)cc2S1(=O)=O | Nuclear receptor subfamily 4 group A member 2 | binding, ITC | Kd | 1.4 µM
Cc1cc(Oc2ncccc2CN2CCN(c3ccccc3[N+](=O)[O-])CC2)ccc1-c1c(C)c(=O)[nH]c(=O)n1C | ADRA1B | ligand displacement, radioligand | Ki | 2.92 µM
Cc1onc(-c2ccccc2)c1-c1ccc(S(N)(=O)=O)cc1 | Nuclear receptor subfamily 4 group A member 2 | binding, ITC | Kd | 1.2 µM
O=C(O)c1cc(-c2ccc(-n3ccnn3)cc2)c2ccc(-c3ccc(C(F)(F)F)cc3)cc2c1 | P2RY14 | ligand displacement in cells, flow cytometry | Ki | 0.0142 µM
Cc1cc(Oc2ncccc2CN2CCN(c3cccc(F)c3)CC2)ccc1-c1c(C)c(=O)[nH]c(=O)n1C | ADRA1B | ligand displacement, radioligand | Ki | 3.02 µM
COc1cccc2c(Nc3ccc4[nH]c(C(=O)N/N=C/c5ccc(SC)cc5)cc4c3)cc(C)nc12 | Nuclear receptor subfamily 4 group A member 2 | binding, ITC | Kd | 2.8 µM
Cc1cc(Oc2ncccc2CN2CCN(C(c3ccccc3)c3ccccc3)CC2)ccc1-c1c(C)c(=O)[nH]c(=O)n1C | ADRA1B | ligand displacement, radioligand | Ki | 0.721 µM
Cn1nccc1-c1ccc(-c2cc(C(=O)O)cc3cc(-c4ccc(C(F)(F)F)cc4)ccc23)cc1 | P2RY14 | ligand displacement in cells, flow cytometry | Ki | 0.0284 µM
Cc1cc(Oc2ncccc2CN2CCN(c3ccccc3C#N)CC2)ccc1-c1c(C)c(=O)[nH]c(=O)n1C | ADRA1B | ligand displacement, radioligand | Ki | 0.464 µM
O=C(O)c1cc(-c2ccc(-c3ccc(Cl)s3)cc2)c2ccc(-c3ccc(C(F)(F)F)cc3)cc2c1 | P2RY14 | ligand displacement in cells, flow cytometry | Ki | 1.19 µM
CCC1c2ccsc2CCN1Cc1nc2ccc(Cl)cc2n1CCO (stereo not drawn) | DDB1- and CUL4-associated factor 1 (DCAF1, Homo sapiens, UniProt Q9Y4B6) | binding, SPR | Kd | 20 µM
O=C(O)c1cc(-c2ccc([C@H]3C[C@H]4C[C@@H]3CN4)cc2)c2ccc(-c3ccc(C(F)(F)F)cc3)cc2c1 | P2RY14 | ligand displacement, flow cytometry | Ki | 0.00181 µM
Cc1cc(Oc2ncccc2CN2CCN(c3cccc(C)c3C)CC2)ccc1-c1c(C)c(=O)[nH]c(=O)n1C | ADRA1B | ligand displacement, radioligand | Ki | 4.42 µM
O=C(O)c1cc(-c2ccc(-n3cc(CCOP(=O)(O)O)nn3)cc2)c2ccc(-c3ccc(C(F)(F)F)cc3)cc2c1 | P2RY14 | ligand displacement in cells, flow cytometry | Ki | 0.779 µM
CCN(CC)Cc1cc(Nc2ccnc3cc(Cl)ccc23)ccc1O | Nuclear receptor subfamily 4 group A member 2 | binding, ITC | Kd | 2.7 µM
